These results are taken from PMC5575935 (Journal of the American Chemical Society, 2017).

Changes are numbered by the printed parent chain. pIC50: −log10 of the molar value.

Assay [1] addresses T1, MAP2K6 (Homo sapiens, UniProt P52564).
T1 sequence (P52564 1-334): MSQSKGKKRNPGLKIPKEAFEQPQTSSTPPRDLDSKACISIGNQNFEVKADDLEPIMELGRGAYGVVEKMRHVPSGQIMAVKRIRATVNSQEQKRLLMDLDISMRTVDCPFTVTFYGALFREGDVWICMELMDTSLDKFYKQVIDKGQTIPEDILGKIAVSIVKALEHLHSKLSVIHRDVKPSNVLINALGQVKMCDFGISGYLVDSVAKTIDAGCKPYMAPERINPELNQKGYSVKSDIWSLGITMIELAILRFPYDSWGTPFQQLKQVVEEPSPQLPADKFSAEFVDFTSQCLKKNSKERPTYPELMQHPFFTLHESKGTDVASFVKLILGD
Nature of the assay: Z′-LYTE kinase inhibition assay. The format is biochemical. The settings on record: nonelectrophilic analogs relative to EA.

In assay [2] the target is T2, GSK3α (Homo sapiens, UniProt P49840). Description: IDUP library × library selection, enrichment of ligand:protein barcodes. In kind it is binding. An outline of the steps: (§1)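 Kinases were expressed as SNAP fusions by transient transfection of pDEST-SNAP-kinase vectors into HEK293T cells. Each unpurified lysate was labelled with a 31-nt benzylguanine-linked oligonucleotide carrying a unique 6-nt barcode and a common 3′ 8-nt hybridization region. The pooled protein library was combined with 2 pmol of an equimolar library of 136 DNA-linked compounds. IDUP primer extension followed, and extended products encoding protein:ligand pairs were PCR-amplified for barcode enrichment.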

Assay [3] deals with T2, GSK3α. Description: Z′-LYTE kinase inhibition assay. The format is biochemical. To be noted: non-DNA tagged ligand.
For assay [4], the target named is T1, MAP2K6. Nature of the assay: IDUP library × library selection, enrichment of ligand:protein barcodes. The format is binding. An outline of the steps:
as §1

Assay [5] addresses T3, MAP2K6EE (constitutively active MAP2K6 mutant, S207E and T211E) (Homo sapiens, UniProt P52564, S207E/T211E).
T3 sequence (P52564 1-334 S207E/T211E): T1 sequence (P52564 1-334) with S207E, T211E
Description: Z′-LYTE kinase activity after preincubation with EA and dialysis. The format is biochemical. The settings on record: MAP2K6EE incubated with 100 µM EA, then dialyzed into EA-free buffer; vs DMSO. An outline of the steps: (§2)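 The kinase, either MAP2K6EE (S207E/T211E) or its C38A variant, was incubated with 100 µM test compound or DMSO. It was then dialyzed to remove free compound. Z′-LYTE kinase activity was measured as a function of kinase concentration.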

Assay [6] has as its target T4, C38A point mutant of MAP2K6EE (Homo sapiens, UniProt P52564, C38A/S207E/T211E).
T4 sequence (P52564 1-334 C38A/S207E/T211E): T1 sequence (P52564 1-334) with C38A, S207E, T211E
Described as above. In kind it is biochemical. The settings on record: C38A MAP2K6EE preincubated with 100 µM EA, then dialyzed; vs DMSO. An outline of the steps:
as §2

The test system of the next assay is MAP2K6 and other MAP2Ks. Description: LanthaScreen Eu binding assays on MAP2K family members. Set-up: species or system human. The settings on record: LanthaScreen Eu assays and initial IDUP assay. (TR-FRET usually uses a lanthanide donor and a delayed reading to cut background.)

T2 sequence (P49840 whole entry, the tested form may be a part): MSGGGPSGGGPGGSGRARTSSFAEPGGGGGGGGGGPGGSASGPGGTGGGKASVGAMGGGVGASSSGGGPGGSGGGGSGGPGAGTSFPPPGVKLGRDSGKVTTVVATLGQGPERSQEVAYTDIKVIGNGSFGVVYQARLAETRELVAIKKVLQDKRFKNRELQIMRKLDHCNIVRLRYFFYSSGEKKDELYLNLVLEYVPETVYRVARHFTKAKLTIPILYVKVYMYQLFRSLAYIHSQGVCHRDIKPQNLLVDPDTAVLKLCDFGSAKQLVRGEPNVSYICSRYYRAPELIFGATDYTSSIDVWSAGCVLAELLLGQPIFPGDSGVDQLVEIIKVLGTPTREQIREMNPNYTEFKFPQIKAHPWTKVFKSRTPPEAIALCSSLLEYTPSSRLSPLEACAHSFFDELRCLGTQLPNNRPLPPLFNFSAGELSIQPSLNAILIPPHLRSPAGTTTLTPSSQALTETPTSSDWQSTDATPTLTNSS

As for `CCC(C)C(=O)c1ccc(OCC(=O)O)c(Cl)c1Cl` (centres unmarked) [dihydro-ethacrynic acid], at MAP2K6 [1], the “fold weaker inhibition of MAP2K6 than EA” value is given as over 30 fold.
The term pIC50 denotes the negative decadic logarithm of the IC50, by convention in mol/L. Lower therefore signals a high IC50. On to `Cl.Cn1cc(C2=C(c3c4n(c5ccccc35)CCC(CN)C4)C(=O)NC2=O)c2ccccc21` (centres unmarked) [bisX, bisindolylmaleimide X], for which the IDUP enrichment on GSK3α [2] was found to be 4.7 fold. At GSK3α [3], this molecule showed a pIC50 of 6.94.
At MAP2K6 [4], `C=C(CC)C(=O)c1ccc(OCC(=O)O)c(Cl)c1Cl` [EA, ethacrynic acid] came in with an IDUP enrichment of 4.7 fold. For the same molecule, the “apparent loss of kinase activity” value in assay [5] turned out to be 9 fold. For the same molecule, in assay [6], the “loss in inhibition potency” value is reported as ~ 3.3 fold. For the same molecule, the “affinity for MAP2K6 compared with other MAP2Ks” value in the assay with MAP2K6 and other MAP2Ks is given as “higher affinity for MAP2K6 than other MAP2Ks”.
For `O=C(O)COc1ccc(C(=O)c2cccs2)c(Cl)c1Cl` [tienilic acid], on MAP2K6 [1], the “fold weaker inhibition of MAP2K6 than EA” value is listed as over 30 fold.
